# ChEMBL document CHEMBL1770150, “Synthesis, biological evaluation and molecular modeling studies of quinolonyl diketo acid derivatives: new structural insight into the HIV-1 integrase inhibition” (Eur J Med Chem, 2011)
# What was measured:
# [1] = test system: Human immunodeficiency virus 1; test: Antiviral activity against HIV1 NL4-3 infected in human TZM-bl cells assessed as inhibition of Tat protein-induced transactivation after 48 hrs by beta galactosidase assay; assay type: functional, organism-based; settings: Human immunodeficiency virus 1, NL4-3, TZM-bl
# Procedure, shortened: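 TZM-bl cells were grown in DMEM at 37 °C with 5% CO2 and plated at 5000 cells/well. After 48 h the medium was replaced with compound dilutions (0.00128 to 4). Cells were infected with NL4-3 (100 ng p24) 4 h later. At 48 h post-infection, cells were lysed in PBS with 0.1% NP-40 and 5 mM MgCl2. β-galactosidase was read with chlorophenol red-galactopyranoside. EC50 came from dose-response curves.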
# [2] = Selectivity index, ratio of CC50 for human TZM-bl cells to EC50 for HIV1 NL4-3; assay type: toxicity, cell-based; settings: read-out: Ratio CC50/EC50
# Procedure, shortened: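 Index was calculated as CC50/EC50, both determined in TZM-bl cells (WST-1 viability over 3 days; NL4-3 infection with β-galactosidase read-out).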
# [3] = biological target: T1, Human immunodeficiency virus type 1 integrase (Human immunodeficiency virus 1, UniProt Q7ZJM1); test: Inhibition of HIV1 integrase 3' processing activity after 1 hr by gel based assay in presence of magnesium
# T1 sequence (Q7ZJM1 whole entry): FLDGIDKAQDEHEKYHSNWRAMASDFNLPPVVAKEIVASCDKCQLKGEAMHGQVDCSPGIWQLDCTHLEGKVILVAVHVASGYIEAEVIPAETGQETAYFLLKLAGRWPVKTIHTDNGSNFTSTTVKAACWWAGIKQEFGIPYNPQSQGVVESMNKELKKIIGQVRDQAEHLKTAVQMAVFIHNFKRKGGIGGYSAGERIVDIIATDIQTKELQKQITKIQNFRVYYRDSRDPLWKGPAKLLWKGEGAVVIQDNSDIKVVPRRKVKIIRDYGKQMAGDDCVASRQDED
# Procedure, shortened: (§1)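 Buffer was 20 mM HEPES pH 7.5, 1 mM DTT, 10 mM MgCl2 and 10% DMSO, for 1 h at 37 °C. DNA was precipitated, phenol/chloroform-extracted and analysed on gel. IC50 was fitted from percent inhibition versus concentration, from duplicate experiments.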
# [4] = Cytotoxicity against human TZM-bl cells assessed as cell viability after 3 days by WST-1 assay; assay type: cell-based
# Procedure, shortened: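 TZM-bl cells were seeded at 5000/well, and compound dilutions (100 to 0.032) were added 2 h later. Cells and compound were held 3 days at 37 °C in growth medium. Viability was measured by WST-1 cleavage, absorbance at […]. Cytotoxicity is the percent reduction in viable cells relative to drug-free control cultures.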
# [5] = biological target: T1, Human immunodeficiency virus type 1 integrase; test: Inhibition of HIV1 integrase strand transfer activity after 1 hr by gel based assay in presence of magnesium; procedure, shortened: as §1
Structure (SMILES),EC50 [1] [µM],IC50 [3] [µM],IC50 [5] [nM],selectivity ratio [2],CC50 at 72 h [4] [mM]
CCOC(=O)/C=C/c1ccc2c(c1)c(=O)c(C(=O)/C=C(\O)C(=O)OCC)cn2Cc1ccc(F)cc1,> 140,> 300,> 300000,7,> 1
O=C(O)/C=C/c1ccc2c(c1)c(=O)c(C(=O)/C=C(\O)C(=O)O)cn2Cc1ccc(F)cc1,5,8,30,200,> 1

# Now from value to molecule, other results behind:
EC50 [1] [µM],IC50 [3] [µM],IC50 [5] [nM],Structure (SMILES),selectivity ratio [2],CC50 at 72 h [4] [mM]
13,> 300,> 300000,CCOC(=O)/C(O)=C/C(=O)c1cn(Cc2ccc(F)cc2)c2ccc(OCc3ccc(F)cc3)cc2c1=O,77,> 1
4,1.6,30,O=C(O)/C(O)=C/C(=O)c1cn(Cc2ccc(F)cc2)c2ccc(Br)cc2c1=O,250,> 1
1,3,50,O=C(O)/C(O)=C/C(=O)c1cn(Cc2ccc(F)cc2)c2ccc(OCc3ccc(F)cc3)cc2c1=O,1000,> 1
